Measured values of several laboratories.
Compare with care: the assays were run in different laboratories.
Sample: plasma

Cn1cc(-c2ccc(S(=O)(=O)[C@@H]3C[C@@H](C(=O)NC4(C#N)CC4)N(C(=O)C4(C(F)(F)F)CC4)C3)c(C(F)(F)F)c2)cn1 — Cmax (human; oral, 300 mg, single dose, fasted, healthy volunteers): 1.07 µg/mL
C[C@@]1(c2cc(NC(=O)c3ccc(C#N)cn3)ccc2F)C=CSC(N)=N1 — Cmax (human; oral, 3 mg, single dose): 0.0172 µg/mL
CC(C)(Sc1ccncc1-c1ccc(C#N)c2ccccc12)C(=O)O — Cmax (male human; oral, 20 mg, single dose, fasted, healthy volunteers): 0.384 µg/mL
CC(C)n1cc(C#N)c2cc(-n3cc(C(=O)O)cn3)ccc21 — Cmax (human; oral, 25 mg, single dose, fasted, healthy volunteers): 0.978 µg/mL
COCCOc1cnc2ccn([C@H](C)c3nnc4c(F)cc(-c5cnn(C)c5)cn34)c(=O)c2c1 — Cmax (human; oral, 25 mg, multiple doses, once daily, patients): 0.6 µg/mL
CO[C@@H]1[C@H](OC(=O)N2CC(CCN3CCOCC3)C2)CC[C@]2(CO2)[C@H]1[C@@]1(C)O[C@@H]1CC=C(C)C — Cmax (human; subcutaneous, 1.2 mg, single dose, healthy volunteers): 0.00704 µg/mL
COc1ccc([C@@H]2CN(C(=O)[C@@H](O)CO)C[C@@]2(C)[C@@H](C)O)cc1OC1CN(c2ccc(C)cn2)C1 — Cmax (human; oral, 0.5 mg, single dose, healthy volunteers): 0.03 µg/mL
FC(F)(F)c1ccc(CNc2ccc(Cc3c[nH]c4ncc(Cl)cc34)cn2)cn1 — Cmax (human; oral, 800 mg, multiple doses, patients): 6.78 µg/mL
CCc1nc2c(C)cc(N3CCN(CC(=O)N4CC(O)C4)CC3)cn2c1N(C)c1nc(-c2ccc(F)cc2)c(C#N)s1 — Cmax (human; oral, 1000 mg, single dose, fed, healthy volunteers): 11.8 µg/mL
CO[C@H]1CC[C@H](N2C(=O)CNc3ncc(-c4ccc(C(C)(C)O)nc4)nc32)CC1 — Cmax (human; oral, 7.5 mg, patients): 0.0458 µg/mL
Cn1c(=O)oc2ccc(-c3ccc(C[C@@H](C#N)NC(=O)[C@@H]4CNCCCO4)cc3)cc21 — Cmax (male human; oral, 15 mg, single dose, healthy volunteers): 0.202 µM
CC(C)(O)c1ccccc1-c1ccc2[nH]c(/C=C/c3ccc(C(F)(F)F)cc3)nc2c1 — Cmax (male human; oral, 30 mg, single dose, fasted, healthy volunteers): 0.0918 µg/mL
CCn1c(=O)c(-c2cc(NC(=O)Nc3ccccc3)c(F)cc2Br)cc2cnc(NC)cc21 — Cmax (human; oral, 50 mg, single dose, patients): 0.339 µg/mL
COc1cc(C(=O)NC2CCN(C)CC2)c(F)cc1Nc1ncc(C(F)(F)F)c(Oc2cccc3c2C(=O)N(C)C3)n1 — Cmax (human; oral, 300 mg, multiple doses, once daily, steady state, patients): 5.06 µM
